Screening results (PubChem BioAssay)
Rtt109 HAT inh = blocks Candida albicans Rtt109/Vps75 acetyltransferase activity; Q5AAJ8; AID 540336; purified Rtt109/Vps75, ThioGlo CoA-SH fluorescence, 4 h; actives 0.16% (n = 330,000); inhibition, % at 34.9 µM;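 active = inhibition of at least 50% in every replicate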
miR-122 sensor = inhibitors of miR-122 in Huh7 cells; Huh7 miR-122 Renilla luciferase sensor, 48 h; neutral wells = 0, positive control = 100; activation (reporter increase), % at 12.5 µM; actives 0.3% (n = 340,000); AID 602342;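 active = mean replicate activation score at least 90 and every replicate individually at or above 90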;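 note: higher luciferase means less miR-122 activity so hits act as miR-122 inhibitors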
ERAP1 inh = inhibitors of human ERAP1 aminopeptidase | actives 0.15% (n = 340,000) | recombinant ERAP1, Leu-AMC fluorescence, 60 min | Q9NZ08 | AID 652197 | inhibition, % at 10.7 µM;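 active = mean replicate inhibition of at least 30%, or all replicates individually reaching that 30% level; inactive = mean below 30% and not every replicate reaching it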;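 note: 0% = neutral control wells and 100% = L-leucinethiol positive control wells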
AF4-AF9 inh = blocks AF4 peptide binding to human AF9; P42568; AlphaScreen, biotin-AF4 peptide binding to FLAG-AF9; inhibition, % at 10 µM; actives 0.47% (n = 350,000);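 active = every replicate reaching a set inhibition limit, whatever the replicate mean, cut at about 25% in these data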;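 note: 0% = plate neutral control median and 100% = total signal loss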
S100A4 inh HTS = inhibitors of human S100A4 binding to myosin IIA peptide. P26447. S100A4/TAMRA-MyoIIA peptide fluorescence polarization. inhibition, % at 10.7 µM. actives 0.14% (n = 360,000). AID 652163;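 active = mean inhibition of at least 70% across replicates, with every replicate also reaching that level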
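System – human S100A4 monomer protein, biochemical binding assay · Buffer or medium – Calcium-containing HEPES buffer, pH 7.2 · Timing – 5 min between mix addition and reading · Also added – TAMRA-labelled myosin IIA heavy-chain peptide probe, 5 nM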
Numbers without * were called inactive; · = no result given; [ ] = dose if it differs, or a comment. In the library only some 0.86% were active in any assay of this set; here they are far more common.

SMILES	Rtt109 HAT inh	miR-122 sensor	ERAP1 inh	AF4-AF9 inh	S100A4 inh HTS
Cc1noc(C)c1NC(=O)N(C)C[C@@H]1Oc2cc(C#CCC3CCCC3)ccc2S(=O)(=O)N([C@@H](C)CO)C[C@@H]1C	·	-34.7[16.7 µM]	1.5	28.7*	-6.3
C[n+]1ccccc1/C=C/c1cc(Br)ccc1O	-19.2	·	11.1	15.5	2.8
Cc1ccsc1C1Nc2ccc3ncccc3c2C2=C1C(=O)CC(C)(C)C2 (stereo unspecified)	-7.2	95.3*	·	·	·
COC(=O)c1sc(N)c(C(=O)OC)c1CSc1nnnn1C	-9.7	-2.9	·	·	·
O=C(C[C@@H]1C[C@@H]2c3cc(NC(=O)Nc4ccccc4)ccc3O[C@@H]2[C@@H](CO)O1)NCCN1CCCCC1	·	3.6[16.7 µM]	-2.5	11.8	2.8
COc1ccc(C(=O)N2C[C@@H]3[C@H](c4ccccc42)[C@H](CO)N3Cc2ccccc2Cl)cc1	·	194.2*[16.7 µM]	-1.5	-0.4	8.2
Cc1cc2ccccc2n1CCNC(=O)c1ccc(S(=O)(=O)N2CCCCC2)cc1	3.4	·	-2.7	4.3	123.6*
Cc1cc(C)cc(NC(=O)CCNS(=O)(=O)c2cc(Br)cnc2N)c1	3.9	0.0	-3.6	0.5	-6.1
NC(N)=N/N=C/c1ccc(OCc2ccccc2)c(OCc2ccccc2)c1	78.9*	·	-22.9	19.9	-2.9
C[C@H](CO)N1C[C@H](C)[C@@H](CN(C)C(=O)Nc2ccccc2)OCCCC[C@H](C)Oc2ccc(NC(=O)c3ccccc3)cc2C1=O	·	3.2[16.7 µM]	1.4	1.7	-9.3
CC(C)CC#Cc1cnc2c(c1)C(=O)N([C@@H](C)CO)C[C@H](C)[C@@H](CN(C)Cc1cncnc1)O2	·	1.8[16.7 µM]	-0.1	2.3	8.2
CCCCOCCCNC(=S)Nc1ccc(S(=O)(=O)N2CCOCC2)cc1	1.7	176.0*	1.4	-6.1	-1.5
NC(=O)Cn1cc(/C=N\NS(=O)(=O)c2ccc(Cl)cc2)c2ccccc21	3.1	127.8*	5.0	-1.5	3.2
CO[C@@H]1CN(C)C(=O)c2ccc(NS(C)(=O)=O)cc2OC[C@H](C)N(C(=O)NC(C)C)C[C@@H]1C	·	0.3[16.7 µM]	1.5	-1.3	2.2
CCNC(=S)N1CCC(NC(=O)C2CCCCC2)CC1	2.4	-1.3	·	·	·
O=C(/C=C/Nc1ccc([N+](=O)[O-])cc1Br)c1cccc2ccccc12	51.2*	4.0	·	·	·
COc1cc(-c2noc(C)c2/C=C/c2cccc([N+](=O)[O-])c2)cc(OC)c1OC	-3.7	13.5	2.8	7.3	-2.8
Cc1cccc(-c2ccc([C@H]3[C@H]4CN(C(=O)c5cccnc5)CC(=O)N4[C@H]3CO)cc2)c1	·	·	-0.4	35.7*	28.4
O=C(Nc1ccccc1)Nc1ccc(Cl)c(S(=O)(=O)N2CCOCC2)c1	-0.6	-2.9	-5.4	1.1	-2.0
CC(C)CC#Cc1ccc2c(c1)O[C@H](CN(C)C(=O)Nc1ccccc1F)[C@H](C)CN([C@@H](C)CO)S2(=O)=O	·	17.8[16.7 µM]	0.7	1.7	5.7
NC(=O)c1cc([N+](=O)[O-])ccc1NCc1cccc2ccccc12	-1.8	·	2.1	5.6	-22.1
Cc1ccccc1S(=O)(=O)NCC[C@@H]1CC[C@H](NC(=O)C2CCC2)[C@H](CO)O1	·	·	-3.4	-3.1	2.2
CN[C@@H](C)C(=O)NC[C@H]1O[C@@H](n2cnc3c(=O)[nH]c(N)nc32)[C@H](O)[C@@H]1O	·	9.5	-1.8	-3.0	-1.6
COc1ccccc1CN1[C@@H](CO)[C@@H]2c3ccccc3N(C(=O)c3cccnc3)C[C@@H]21	·	7.1[16.7 µM]	3.6	44.3*	5.6
CCOc1ccc(CCNC(=O)CN2C(=O)NC3(CCCCC3C)C2=O)cc1OCC (stereo unspecified)	-4.3	·	2.9	1.1	5.2
SMILES	Rtt109 HAT inh	miR-122 sensor	ERAP1 inh	AF4-AF9 inh	S100A4 inh HTS
Cc1ccc(C(=O)Nc2ccc(C)c(S(=O)(=O)Nc3ccccc3Cl)c2)s1	-2.4	413.2*	-2.5	7.5	25.3
CN(C)C(=O)c1ccc(-c2ccc(C3[C@@H]4CN(C(=O)Cc5ccccc5)C[C@H]3N4)cc2)cc1 (stereo partly specified)	·	·	-0.7	-7.9	-17.6
Oc1cc(O)cc(C=Cc2ccc(O)c(O)c2)c1	·	·	31.1*	10.3	-2.3
Cn1cnc(S(=O)(=O)N[C@H]2C=C[C@H](CC(=O)NCC3CC3)O[C@@H]2CO)c1	·	6.6[16.7 µM]	3.2	-0.4	-2.9
CCNC(=O)[C@@H]1[C@@H](CO)[C@@H]2Cn3c(ccc(-c4cccc(F)c4)c3=O)[C@@H]2N1C(C)=O	·	·	2.5	-2.6	11.8
CCN(CC)c1ccc(NC(=O)Nc2ccc(C(C)=O)cc2)cc1	1.7	-0.1	·	·	·
Cc1ccc(C)c(N(C(=O)c2csnn2)C(C(=O)NC2CCCCC2)c2ccccn2)c1 (stereo unspecified)	-1.7	-8.4	2.4	37.3*	-4.7
